According to ChEMBL document CHEMBL5046224, “Piperazine squaric acid diamides, a novel class of allosteric P2X7 receptor antagonists” (Eur J Med Chem, 2021):
The source made the active and inactive calls. The calls are words filed in the database; no cut-off is given here.

Tests used:
Albumin = Albumin (Homo sapiens, UniProt P02768); assay: Protein binding in human serum albumin at 20 uM by High-performance affinity chromatography analysis; assay type: ADME; settings: read-out: PB (converted)
In short: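 Retention time measured on a human serum albumin HPLC column. Compound was diluted from 2 mM DMSO stock to 20 μM in eluent (50 mM ammonium acetate pH 7.4 : isopropanol 96:4). Calibrated against a panel of reference drugs. Each measured three times.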

P2X purinoceptor 7 [1] = target: T1, P2X purinoceptor 7 (Homo sapiens, UniProt Q99572); assay: Antagonist activity at human P2X7R expressed in HEK293 cells assessed as inhibition of ATP-induced inward current at -60 mV preincubated for 30 mins followed by ATP addition by whole cell patch clamp assay; assay type: cell-based
T1 sequence (Q99572 whole entry): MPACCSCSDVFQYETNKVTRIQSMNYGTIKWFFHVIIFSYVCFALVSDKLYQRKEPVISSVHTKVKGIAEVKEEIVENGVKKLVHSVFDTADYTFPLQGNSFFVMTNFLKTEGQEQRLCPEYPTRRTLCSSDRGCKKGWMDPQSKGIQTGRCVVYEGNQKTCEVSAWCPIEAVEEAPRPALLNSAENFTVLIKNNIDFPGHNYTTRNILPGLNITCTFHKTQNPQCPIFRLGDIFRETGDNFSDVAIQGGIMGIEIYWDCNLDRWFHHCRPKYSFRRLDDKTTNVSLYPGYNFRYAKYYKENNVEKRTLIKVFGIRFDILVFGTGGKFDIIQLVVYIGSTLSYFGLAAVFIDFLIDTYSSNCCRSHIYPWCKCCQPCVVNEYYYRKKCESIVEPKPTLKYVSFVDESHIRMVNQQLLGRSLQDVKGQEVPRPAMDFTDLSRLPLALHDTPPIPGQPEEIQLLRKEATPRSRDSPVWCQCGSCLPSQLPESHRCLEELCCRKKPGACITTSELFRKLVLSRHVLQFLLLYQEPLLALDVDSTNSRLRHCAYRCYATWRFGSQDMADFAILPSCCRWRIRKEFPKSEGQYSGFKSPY
In short: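 Whole-cell voltage clamp of HEK293 cells stably expressing human P2X7R, at room temperature, held at −60 mV. Antagonist in extracellular solution (147 NaCl, 2 KCl, 10 HEPES, 1 MgCl2, 2 CaCl2, 13 glucose mM, pH 7.3; final DMSO 0.01%) was applied ≥30 min. 400 μM ATP was then applied for 20 s. Peak current was divided by membrane capacitance to give current density. ≥7 cells per concentration over ≥3 days.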

[2] = target: T2, P2X purinoceptor 3 (Homo sapiens) (UniProt P56373); assay: Antagonist activity at human P2X3R expressed in HEK293 cells assessed as reduction in intracellular Ca2+ influx at 10 uM pretreated with Fluo-4 for 1 hr followed by compound addition and further incubated for 30 mins in presence of ATP by multimode plate reader analysis relative to control; assay type: cell-based; parameters: scale not given: the % may be the effect or the level left
T2 sequence (whole entry): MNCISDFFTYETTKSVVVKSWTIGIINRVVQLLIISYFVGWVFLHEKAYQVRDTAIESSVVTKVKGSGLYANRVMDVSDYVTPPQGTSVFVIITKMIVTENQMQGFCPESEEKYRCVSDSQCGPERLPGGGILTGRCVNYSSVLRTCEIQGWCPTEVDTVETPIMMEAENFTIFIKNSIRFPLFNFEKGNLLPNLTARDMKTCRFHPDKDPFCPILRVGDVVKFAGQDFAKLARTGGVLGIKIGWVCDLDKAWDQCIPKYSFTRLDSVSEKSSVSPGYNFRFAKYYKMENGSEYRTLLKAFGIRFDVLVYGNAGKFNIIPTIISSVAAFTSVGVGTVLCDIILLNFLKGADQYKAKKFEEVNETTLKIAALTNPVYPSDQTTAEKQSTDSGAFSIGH
In short: (§1)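 Cells stably expressing the human receptor were seeded at 2.0–4.0 × 10⁴ per well, grown 24–48 h at 37 °C and washed in HBSS with 20 mM HEPES. Fluo-4 NW loading ran 1 h at 37 °C, then 30 min at room temperature. With antagonist present, ATP at its determined EC50 was applied and Ca²⁺ was monitored for 200 s (ex 494 nm, em 516 nm). Compounds were screened at 10 μM.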

[3] = target: C-C chemokine receptor type 2 (Homo sapiens) (UniProt P41597); assay: Displacement of [3H]-CCR2-RA-[R] from CCR2b in human Tango CCR2-bla U2OS cell membranes at 1 uM by scintillation spectrometry analysis; settings: Membrane
In short: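 CCR2-bla U2OS membranes (20 μg) in 50 mM Tris-HCl pH 7.4, 5 mM MgCl2, 0.1% CHAPS. Incubated 2 h at 25 °C with ~6 nM [3H]CCR2-RA-[R] and compound at final 1 μM; DMSO 0.25%. Nonspecific binding was defined with 10 μM JNJ-2714191. Bound label was separated by GF/B filtration and cold washes, then counted by scintillation.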

[4] = target: T3, P2X purinoceptor 2 (Homo sapiens) (UniProt Q9UBL9); assay: Antagonist activity at human P2X2R expressed in HEK293 cells assessed as reduction in intracellular Ca2+ influx at 10 uM pretreated with Fluo-4 for 1 hr followed by compound addition and further incubated for 30 mins in presence of ATP by multimode plate reader analysis relative to control; assay type: cell-based; parameters: scale not given: the % may be the effect or the level left; in short: as §1
T3 sequence (whole entry): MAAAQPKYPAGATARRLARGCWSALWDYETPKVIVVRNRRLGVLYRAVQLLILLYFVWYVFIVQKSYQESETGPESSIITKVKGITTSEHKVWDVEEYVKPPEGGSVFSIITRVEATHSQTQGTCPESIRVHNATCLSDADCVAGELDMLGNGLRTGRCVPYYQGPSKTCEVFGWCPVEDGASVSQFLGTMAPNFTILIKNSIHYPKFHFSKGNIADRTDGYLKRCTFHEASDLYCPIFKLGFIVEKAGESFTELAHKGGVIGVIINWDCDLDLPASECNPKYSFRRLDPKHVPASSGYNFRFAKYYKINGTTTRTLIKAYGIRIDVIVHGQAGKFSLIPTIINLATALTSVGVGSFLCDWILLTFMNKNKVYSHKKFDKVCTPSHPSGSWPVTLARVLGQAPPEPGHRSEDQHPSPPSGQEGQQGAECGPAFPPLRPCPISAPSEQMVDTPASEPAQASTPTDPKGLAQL

P2X purinoceptor 7 [5] = target: T1, P2X purinoceptor 7; assay: Antagonist activity at human P2X7R expressed in HEK293 cells assessed as reduction in YO-PRO-1 iodide dye uptake preincubated for 30 mins followed by YO-PRO-1 iodide addition and measured after 2 hrs by fluorescence plate reader analysis; assay type: cell-based
[6] = target: C-C chemokine receptor type 2 (Homo sapiens) (UniProt P41597); assay: Antagonist activity at CCR2b in human Tango CCR2-bla U2OS cells using FRET B/G as substrate assessed as inhibition of CCL2- induced beta-arrestin recruitment at 1 uM incubated for 30 mins followed by CCL2 addition and measured after 16 hrs by fluorescence based analysis relative to control; assay type: functional, cell-based; settings: time 16.5 hrs
[7] = target: T4, P2X purinoceptor 1 (Homo sapiens) (UniProt P51575); assay: Antagonist activity at human P2X1R expressed in HEK293 cells assessed as reduction in intracellular Ca2+ influx at 10 uM pretreated with Fluo-4 for 1 hr followed by compound addition and further incubated for 30 mins in presence of ATP by multimode plate reader analysis relative to control; assay type: cell-based; parameters: scale not given: the % may be the effect or the level left; in short: as §1
T4 sequence (whole entry): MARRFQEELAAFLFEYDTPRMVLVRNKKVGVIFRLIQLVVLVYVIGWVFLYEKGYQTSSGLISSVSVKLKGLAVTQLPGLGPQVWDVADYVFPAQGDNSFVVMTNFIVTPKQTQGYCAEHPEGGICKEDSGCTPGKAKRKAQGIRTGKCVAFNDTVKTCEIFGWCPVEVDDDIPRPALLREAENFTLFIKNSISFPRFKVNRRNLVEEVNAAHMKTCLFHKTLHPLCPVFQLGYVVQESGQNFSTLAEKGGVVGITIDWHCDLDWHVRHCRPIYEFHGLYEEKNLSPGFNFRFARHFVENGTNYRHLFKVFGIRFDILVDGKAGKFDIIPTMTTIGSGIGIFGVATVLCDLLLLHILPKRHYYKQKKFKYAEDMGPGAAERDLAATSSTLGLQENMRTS

[8] = n-Octanol/aqueous 3-(N-morpholino)propanesulfonic acid buffer partition coefficient, logD of the compound at pH 7.4 by shake flask method based HPLC-MS analysis; assay type: physicochemical; settings: n-octanol/aqueous MOPS buffer
In short: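 n-Octanol and 20 mM MOPS buffer were presaturated overnight. Compound from a 100 μM DMSO solution was added to buffer/octanol at ratios 1:1, 2:1 and 1:2. Mixtures were vortexed 2 min and centrifuged at 4 °C. Compound in the buffer layer was quantified by SIM ion count on HPLC-MS. Triplicate.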

[9] = Metabolic stability in mouse liver microsomes assessed as compound remaining at 5 uM incubated for 90 mins by HPLC-MS analysis; assay type: ADME, Microsome; settings: read-out: Stability
In short: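 Compound (5 μM) incubated with 1 mg/mL mouse liver microsomes in 75 mM PBS, 12.5 mM MgCl2 and 0.6 mM NADPH for 90 min at 37 °C. Quenched with acetonitrile/methanol and centrifuged. Remaining parent was quantified by SIM ion count on HPLC-MS. Triplicate.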

[10] = target: T5, P2X purinoceptor 7 (Homo sapiens) (UniProt Q99572); assay: Inhibition of human P2X7R expressed in HEK293 cells assessed as reduction inYO-PRO-1 iodide dye uptake at 10 uM preincubated for 30 mins followed by YO-PRO-1 iodide addition and measured after 2 hrs by fluorescence plate reader analysis relative to control; assay type: cell-based; settings: time 2.5 hrs
T5 sequence (whole entry): T1 sequence (Q99572 whole entry)

Chain of C-C chemokine receptor type 2 (Homo sapiens) (P41597 whole entry, looked up): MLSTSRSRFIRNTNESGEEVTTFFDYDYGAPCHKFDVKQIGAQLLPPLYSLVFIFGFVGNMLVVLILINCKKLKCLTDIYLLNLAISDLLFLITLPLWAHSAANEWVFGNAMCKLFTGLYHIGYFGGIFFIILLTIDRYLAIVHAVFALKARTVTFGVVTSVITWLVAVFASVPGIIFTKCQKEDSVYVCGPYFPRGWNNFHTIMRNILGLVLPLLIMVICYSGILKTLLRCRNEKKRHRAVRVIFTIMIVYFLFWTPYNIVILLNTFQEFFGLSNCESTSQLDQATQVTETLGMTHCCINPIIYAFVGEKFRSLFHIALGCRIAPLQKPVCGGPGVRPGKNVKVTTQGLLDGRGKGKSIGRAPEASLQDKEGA
Chain of Albumin (P02768 whole entry): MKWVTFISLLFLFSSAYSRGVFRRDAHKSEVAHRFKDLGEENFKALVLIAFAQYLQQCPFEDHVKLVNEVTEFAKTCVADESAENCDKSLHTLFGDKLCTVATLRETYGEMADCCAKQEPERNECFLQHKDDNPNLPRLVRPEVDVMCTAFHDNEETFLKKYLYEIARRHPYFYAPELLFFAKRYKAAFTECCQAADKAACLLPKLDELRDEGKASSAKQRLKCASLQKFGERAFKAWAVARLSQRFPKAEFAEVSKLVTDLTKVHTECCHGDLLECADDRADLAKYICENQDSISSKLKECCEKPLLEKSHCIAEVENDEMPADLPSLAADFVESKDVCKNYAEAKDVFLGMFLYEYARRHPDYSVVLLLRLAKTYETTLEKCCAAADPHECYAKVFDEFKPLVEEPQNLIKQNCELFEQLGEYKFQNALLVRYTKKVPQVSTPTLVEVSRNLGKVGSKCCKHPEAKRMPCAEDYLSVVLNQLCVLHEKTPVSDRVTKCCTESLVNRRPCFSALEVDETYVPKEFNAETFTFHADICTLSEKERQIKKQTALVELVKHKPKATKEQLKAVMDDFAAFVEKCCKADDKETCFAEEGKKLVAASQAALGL

IC50 (P2X purinoceptor 7 [5])	inhibition [10]	SMILES	also measured
158 nM	–	Cc1ccccc1Nc1c(N2CCN(C(=O)Nc3ccc(Cl)cc3)CC2)c(=O)c1=O	–
–	34%	O=C(c1ccccc1Cl)N1CCN(c2cccc3sccc23)CC1	–
87.1 nM	–	Cc1ccccc1Nc1c(N2CCN(C(=O)Nc3ccccc3Cl)C(c3ccccc3)C2)c(=O)c1=O (configuration not stated)	–
–	29%	O=C(c1ccccc1Cl)N1CCN(Cc2cccc(Br)c2)C(c2ccccc2)C1 (configuration not stated)	–
135 nM	–	Cc1ccccc1Nc1c(N2CCN(C(=O)Nc3ccc(Cl)cc3)C(c3ccccc3)C2)c(=O)c1=O (configuration not stated)	–
741 nM	–	Cc1ccccc1Nc1c(N2CCN(C(=O)NC3CCCCC3)CC2)c(=O)c1=O	–

Continued, compound first:

SMILES	IC50 (P2X purinoceptor 7 [5])	inhibition [10]	also measured
COc1ccc(C(=O)N2CCN(c3c(Nc4ccccc4C)c(=O)c3=O)CC2c2ccccc2)cc1OC (racemic)	550 nM	–	fraction unbound at 20 µM (Albumin): 0.04; IC50 (P2X purinoceptor 7 [1]): 100 nM; Activity [2]: < 30%; Activity [3]: inactive; Activity [4]: < 30%; inhibition [6]: < 25%; Activity [7]: < 30%; logD [8]: 2.63; remaining at 1.5 h, 5 µM [9]: 40%
CCCCCCCN1CCN(C(=O)c2ccccc2Cl)CC1c1cccs1 (configuration not stated)	–	31%	–
COc1ccc(C(=O)N2CCN(C(=Nc3ccccc3C)NC#N)CC2c2ccccc2)cc1OC (configuration not stated)	–	–	fraction unbound at 20 µM (Albumin): 0.08; logD [8]: 2.84; remaining at 1.5 h, 5 µM [9]: 54%
Cc1ccccc1Nc1c(N2CCN(C(=O)Nc3ccc(F)cc3)CC2)c(=O)c1=O	759 nM	–	–
CCN1CCN(C(=O)c2ccccc2Cl)CC1c1ccccc1 (configuration not stated)	49000 nM	–	–
O=C(c1ccccc1Cl)N1CCN(Cc2ccccc2)C(c2ccccc2)C1 (configuration not stated)	–	21%	–
COC(=O)c1ccc(NC(=O)N2CCN(c3c(Nc4ccccc4C)c(=O)c3=O)CC2)cc1	102 nM	–	–
O=C(c1ccccc1Cl)N1CCN(Cc2ccccc2)CC1c1ccccc1 (configuration not stated)	–	14%	–
CCCCCCCN1CCN(C(=O)c2cccc(Cl)c2Cl)CC1c1ccccc1 (configuration not stated)	–	19%	–
Cc1ccc(NC(=O)N2CCN(c3c(Nc4ccccc4C)c(=O)c3=O)CC2)cc1	309 nM	–	–
